Where “and” joins values, the source holds several entries; their conditions need not be identical. Equal values may be shown once.
Test system: HEK-293T
Experiment: Multiplex assay against HEK293T
Type: toxicity, cell-based
Conditions: human
Method in brief: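 Per cents of healthy-nucleus cells form the tubulin, mitochondrial-mass and membrane-permeability phenotype values. Live cells were stained at seeding with Hoechst33342, BioTracker Green Microtubule Cytoskeleton Dye, MitoTracker Red and Annexin V Alexa Fluor 680. After compound addition they were imaged on a CQ1 microscope at 37°C and 5% CO2, and CellPathfinder machine-learning gating split them into Hoechst high-intensity objects or normal cells, normal cells into healthy, pyknosed or fragmented nuclei, and pyknosed cells into mitotic or apoptotic.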

[1] = 12 h, 1 µM, compound concentration 1 uM, replicate 1
[2] = 12 h, 1 µM, compound concentration 1 uM, replicate 2
[3] = 12 h, 10 µM, compound concentration 10 uM, replicate 1
[4] = 12 h, 10 µM, compound concentration 10 uM, replicate 2
[5] = 24 h, 1 µM, compound concentration 1 uM, replicate 1
[6] = 24 h, 1 µM, compound concentration 1 uM, replicate 2
[7] = 24 h, 10 µM, compound concentration 10 uM, replicate 1
[8] = 24 h, 10 µM, compound concentration 10 uM, replicate 2
[9] = 48 h, 1 µM, compound concentration 1 uM, replicate 1
[10] = 48 h, 1 µM, compound concentration 1 uM, replicate 2
[11] = 48 h, 10 µM, compound concentration 10 uM, replicate 1
[12] = 48 h, 10 µM, compound concentration 10 uM, replicate 2

## CNC[C@H](O)c1ccc(O)c(O)c1 [EPINEPHRINE]
[1]
  Population Apoptotic (%): 20%
  Population Fragmented Nuclei (%): 6%
  Population Healthy Nuclei (%): 81%
  Population Hoechst High Intensity Objects (%): 7%
  Population Membrane Permeable-Phenotype (%): 0%
  Population Mitochondria Different-Phenotype (%): 31%
  Population Mitotic Cells (%): 80%
  Population Normal (%): 92%
  Population Pyknosed Nuclei (%): 11%
  Population Tubulin-Different-Phenotype (%): 26%
[2]
  Population Apoptotic (%): 56%
  Population Hoechst High Intensity Objects (%): 6%
  Population Mitochondria Different-Phenotype (%): 65%
  Population Mitotic Cells (%): 43%
  Population Normal (%): 93%
  Population Tubulin-Different-Phenotype (%): 27%
[3]
  Population Apoptotic (%): 55%
  Population Fragmented Nuclei (%): 12%
  Population Healthy Nuclei (%): 75%
  Population Hoechst High Intensity Objects (%): 9%
  Population Membrane Permeable-Phenotype (%): 1%
  Population Mitochondria Different-Phenotype (%): 65%
  Population Mitotic Cells (%): 44%
  Population Normal (%): 90%
  Population Pyknosed Nuclei (%): 11%
  Population Tubulin-Different-Phenotype (%): 39%
[4]
  Population Apoptotic (%): 56%
  Population Fragmented Nuclei (%): 11%
  Population Healthy Nuclei (%): 61%
  Population Hoechst High Intensity Objects (%): 40%
  Population Membrane Permeable-Phenotype (%): 0%
  Population Mitochondria Different-Phenotype (%): 62%
  Population Mitotic Cells (%): 43%
  Population Normal (%): 59%
  Population Pyknosed Nuclei (%): 26%
  Population Tubulin-Different-Phenotype (%): 25%
[5]
  Population Apoptotic (%): 19%
  Population Fragmented Nuclei (%): 9%
  Population Healthy Nuclei (%): 80%
  Population Hoechst High Intensity Objects (%): 5%
  Population Membrane Permeable-Phenotype (%): 0%
  Population Mitochondria Different-Phenotype (%): 25%
  Population Mitotic Cells (%): 80%
  Population Normal (%): 94%
  Population Pyknosed Nuclei (%): 9%
  Population Tubulin-Different-Phenotype (%): 21%
[6]
  Population Apoptotic (%): 36%
  Population Hoechst High Intensity Objects (%): 7%
  Population Membrane Permeable-Phenotype (%): 1%
  Population Mitochondria Different-Phenotype (%): 41%
  Population Mitotic Cells (%): 63%
  Population Normal (%): 92%
  Population Pyknosed Nuclei (%): 10%
  Population Tubulin-Different-Phenotype (%): 18%
[7]
  Population Apoptotic (%): 50%
  Population Fragmented Nuclei (%): 13%
  Population Healthy Nuclei (%): 75%
  Population Hoechst High Intensity Objects (%): 8%
  Population Membrane Permeable-Phenotype (%): 0%
  Population Mitochondria Different-Phenotype (%): 50%
  Population Mitotic Cells (%): 50%
  Population Normal (%): 91%
  Population Pyknosed Nuclei (%): 11%
  Population Tubulin-Different-Phenotype (%): 36%
[8]
  Population Apoptotic (%): 80%
  Population Fragmented Nuclei (%): 11%
  Population Healthy Nuclei (%): 71%
  Population Hoechst High Intensity Objects (%): 39%
  Population Mitochondria Different-Phenotype (%): 43%
  Population Mitotic Cells (%): 19%
  Population Normal (%): 60%
  Population Pyknosed Nuclei (%): 17%
  Population Tubulin-Different-Phenotype (%): 25%
[9]
  Population Apoptotic (%): 16%
  Population Fragmented Nuclei (%): 11%
  Population Healthy Nuclei (%): 81%
  Population Hoechst High Intensity Objects (%): 3%
  Population Membrane Permeable-Phenotype (%): 1%
  Population Mitochondria Different-Phenotype (%): 13%
  Population Mitotic Cells (%): 83%
  Population Normal (%): 96%
  Population Pyknosed Nuclei (%): 7%
  Population Tubulin-Different-Phenotype (%): 9%
[10]
  Population Apoptotic (%): 35%
  Population Fragmented Nuclei (%): 12%
  Population Healthy Nuclei (%): 78%
  Population Mitochondria Different-Phenotype (%): 24%
  Population Mitotic Cells (%): 64%
  Population Pyknosed Nuclei (%): 8%
  Population Tubulin-Different-Phenotype (%): 15%
[11]
  Population Apoptotic (%): 33%
  Population Fragmented Nuclei (%): 21%
  Population Healthy Nuclei (%): 72%
  Population Hoechst High Intensity Objects (%): 3%
  Population Membrane Permeable-Phenotype (%): 0%
  Population Mitochondria Different-Phenotype (%): 25%
  Population Mitotic Cells (%): 66%
  Population Normal (%): 96%
  Population Pyknosed Nuclei (%): 5%
  Population Tubulin-Different-Phenotype (%): 11%
[12]
  Population Apoptotic (%): 69%
  Population Fragmented Nuclei (%): 17%
  Population Healthy Nuclei (%): 67%
  Population Hoechst High Intensity Objects (%): 21%
  Population Mitochondria Different-Phenotype (%): 34%
  Population Mitotic Cells (%): 30%
  Population Normal (%): 78%
  Population Pyknosed Nuclei (%): 14%
  Population Tubulin-Different-Phenotype (%): 13%

## CC(=O)O[C@H]1C(=O)[C@@]2(C)[C@H]([C@H](OC(=O)c3ccccc3)[C@]3(O)C[C@H](OC(=O)[C@H](O)[C@@H](NC(=O)c4ccccc4)c4ccccc4)C(C)=C1C3(C)C)[C@]1(OC(C)=O)CO[C@@H]1C[C@@H]2O [PACLITAXEL]
[3]
  Population Apoptotic (%): 41% and 51%
  Population Fragmented Nuclei (%): 7% and 4%
  Population Healthy Nuclei (%): 74% and 79%
  Population Hoechst High Intensity Objects (%): 16% and 12%
  Population Membrane Permeable-Phenotype (%): 0%
  Population Mitochondria Different-Phenotype (%): 79% and 70%
  Population Mitotic Cells (%): 58% and 48%
  Population Normal (%): 83% and 87%
  Population Pyknosed Nuclei (%): 17% and 15%
  Population Tubulin-Different-Phenotype (%): 11% and 9%
[4]
  Population Apoptotic (%): 56% and 47%
  Population Fragmented Nuclei (%): 5% and 2%
  Population Healthy Nuclei (%): 64% and 75%
  Population Hoechst High Intensity Objects (%): 14%
  Population Mitochondria Different-Phenotype (%): 84% and 85%
  Population Mitotic Cells (%): 43% and 52%
  Population Normal (%): 85%
  Population Pyknosed Nuclei (%): 29% and 22%
  Population Tubulin-Different-Phenotype (%): 16% and 17%
[7]
  Population Apoptotic (%): 35% and 34%
  Population Fragmented Nuclei (%): 10% and 9%
  Population Healthy Nuclei (%): 70% and 73%
  Population Hoechst High Intensity Objects (%): 16% and 14%
  Population Membrane Permeable-Phenotype (%): 0%
  Population Mitochondria Different-Phenotype (%): 72% and 68%
  Population Mitotic Cells (%): 64% and 65%
  Population Normal (%): 83% and 85%
  Population Pyknosed Nuclei (%): 18% and 16%
  Population Tubulin-Different-Phenotype (%): 8% and 7%
[8]
  Population Apoptotic (%): 47% and 55%
  Population Fragmented Nuclei (%): 8% and 7%
  Population Healthy Nuclei (%): 75%
  Population Hoechst High Intensity Objects (%): 15%
  Population Mitochondria Different-Phenotype (%): 82% and 75%
  Population Mitotic Cells (%): 52% and 44%
  Population Normal (%): 84%
  Population Pyknosed Nuclei (%): 17%
  Population Tubulin-Different-Phenotype (%): 16% and 11%
[11]
  Population Apoptotic (%): 29% and 38%
  Population Fragmented Nuclei (%): 15% and 10%
  Population Healthy Nuclei (%): 68% and 75%
  Population Hoechst High Intensity Objects (%): 11% and 10%
  Population Membrane Permeable-Phenotype (%): 0%
  Population Mitochondria Different-Phenotype (%): 64% and 60%
  Population Mitotic Cells (%): 70% and 62%
  Population Normal (%): 88% and 89%
  Population Pyknosed Nuclei (%): 15% and 14%
  Population Tubulin-Different-Phenotype (%): 2% and 6%
[12]
  Population Apoptotic (%): 69% and 57%
  Population Fragmented Nuclei (%): 13%
  Population Healthy Nuclei (%): 70% and 73%
  Population Mitochondria Different-Phenotype (%): 70% and 68%
  Population Mitotic Cells (%): 30% and 42%
  Population Pyknosed Nuclei (%): 19% and 13%
  Population Tubulin-Different-Phenotype (%): 11%

Reference: ChEMBL document CHEMBL5058577, “EUbOPEN Chemogenomics Library 2 (Multiplex)” (2022)
